Measured values reported in ChEMBL document CHEMBL2057171, “Arylstibonic acids are potent and isoform-selective inhibitors of Cdc25a and Cdc25b phosphatases” (Bioorg Med Chem, 2012).
Activity calls are given as the source filed them. No cut-off for these calls is given here.

Key:
[1] = biological target: Receptor-type tyrosine-protein phosphatase beta (Homo sapiens) (UniProt P23467); assay: Inhibition of PTP-beta receptor using p-NPP as substrate at 5 uM by colorimetric analysis
Outline: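 Purchased PTP-β assayed with 1 mM p-NPP (near KM) in 25 mM Hepes pH 7.4, 50 mM NaCl, 5 mM DTT; arylstibonate fixed at 5 µM. The reaction was started by adding p-NPP in water, and p-nitrophenol release was read at 405 nm. Reported as % inhibition from triplicates, with standard error.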

[2] = species: Rattus norvegicus; assay: Inhibition of rat GST-tagged synaptojanin SAC1 domain expressed in Escherichia coli XL-1 blue using I(1,4,5))P3 as substrate at 5 uM by malachite green assay
Outline: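 GST-synaptojanin was expressed in E. coli XL-1 blue (1 mM IPTG, 18°C, 24 h) and purified on glutathione sepharose. Substrate: 50 µM PI(4)P in octylglucoside mixed micelles for synaptojanin; 50 µM I(1,4,5)P3 for SAC1. Assay ran at 37°C in 100 mM Tris pH 7.4, 4 mM MgCl2 with 5 µM compound. Malachite green stopped the reaction, colour developed 10 min, and absorbance was read at 625 nm. Heat-denatured enzyme served as blank. Triplicates.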

[3] = biological target: M-phase inducer phosphatase 1 (Homo sapiens) (UniProt P30304); assay: Mixed-type inhibition of N-terminal His-tagged Cdc25a catalytic domain expressed in Escherichia coli BL21(DE3) using 3-O-Methylfluorescein phosphate as substrate by Michaelis-Menten plot analysis
Outline: (§1)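 Steady-state kinetics of the Cdc25a and Cdc25b catalytic domains with varying OMFP and several arylstibonate concentrations. Run at 20 °C in 100 mM Tris pH 7.4 with 2 mM DTT, after a 10 min RT enzyme–inhibitor preincubation. Fluorescence read at ex 485/em 525 nm. Michaelis–Menten plots give apparent Km and Vmax; secondary plots give Ki.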

[4] = biological target: M-phase inducer phosphatase 1 (Homo sapiens) (UniProt P30304); assay: Reversible inhibition of N-terminal His-tagged Cdc25a catalytic domain expressed in Escherichia coli BL21(DE3) using 3-O-Methylfluorescein phosphate as substrate at 4 times IC50 by 10-fold dilution method
Outline: (§2)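 Reversibility test by dilution. Cdc25a or Cdc25b is preincubated with arylstibonate, then diluted 10-fold in reaction buffer (100 mM Tris pH 7.4, 2 mM DTT). Activity is then measured in the OMFP fluorescence assay (ex 485/em 525 nm, 20 °C) and expressed as % of the uninhibited reaction.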

[5] = biological target: M-phase inducer phosphatase 2 (Homo sapiens) (UniProt P30305); assay: Mixed-type inhibition of N-terminal His-tagged Cdc25b catalytic domain expressed in Escherichia coli BL21(DE3) using 3-O-Methylfluorescein phosphate as substrate by Michaelis-Menten plot analysis; outline: as §1
[6] = biological target: M-phase inducer phosphatase 2 (Homo sapiens) (UniProt P30305); assay: Reversible inhibition of N-terminal His-tagged Cdc25b catalytic domain expressed in Escherichia coli BL21(DE3) using 3-O-Methylfluorescein phosphate as substrate at 4 times IC50 by 10-fold dilution method; outline: as §2

Chain of Receptor-type tyrosine-protein phosphatase beta (Homo sapiens) (P23467 whole entry, looked up): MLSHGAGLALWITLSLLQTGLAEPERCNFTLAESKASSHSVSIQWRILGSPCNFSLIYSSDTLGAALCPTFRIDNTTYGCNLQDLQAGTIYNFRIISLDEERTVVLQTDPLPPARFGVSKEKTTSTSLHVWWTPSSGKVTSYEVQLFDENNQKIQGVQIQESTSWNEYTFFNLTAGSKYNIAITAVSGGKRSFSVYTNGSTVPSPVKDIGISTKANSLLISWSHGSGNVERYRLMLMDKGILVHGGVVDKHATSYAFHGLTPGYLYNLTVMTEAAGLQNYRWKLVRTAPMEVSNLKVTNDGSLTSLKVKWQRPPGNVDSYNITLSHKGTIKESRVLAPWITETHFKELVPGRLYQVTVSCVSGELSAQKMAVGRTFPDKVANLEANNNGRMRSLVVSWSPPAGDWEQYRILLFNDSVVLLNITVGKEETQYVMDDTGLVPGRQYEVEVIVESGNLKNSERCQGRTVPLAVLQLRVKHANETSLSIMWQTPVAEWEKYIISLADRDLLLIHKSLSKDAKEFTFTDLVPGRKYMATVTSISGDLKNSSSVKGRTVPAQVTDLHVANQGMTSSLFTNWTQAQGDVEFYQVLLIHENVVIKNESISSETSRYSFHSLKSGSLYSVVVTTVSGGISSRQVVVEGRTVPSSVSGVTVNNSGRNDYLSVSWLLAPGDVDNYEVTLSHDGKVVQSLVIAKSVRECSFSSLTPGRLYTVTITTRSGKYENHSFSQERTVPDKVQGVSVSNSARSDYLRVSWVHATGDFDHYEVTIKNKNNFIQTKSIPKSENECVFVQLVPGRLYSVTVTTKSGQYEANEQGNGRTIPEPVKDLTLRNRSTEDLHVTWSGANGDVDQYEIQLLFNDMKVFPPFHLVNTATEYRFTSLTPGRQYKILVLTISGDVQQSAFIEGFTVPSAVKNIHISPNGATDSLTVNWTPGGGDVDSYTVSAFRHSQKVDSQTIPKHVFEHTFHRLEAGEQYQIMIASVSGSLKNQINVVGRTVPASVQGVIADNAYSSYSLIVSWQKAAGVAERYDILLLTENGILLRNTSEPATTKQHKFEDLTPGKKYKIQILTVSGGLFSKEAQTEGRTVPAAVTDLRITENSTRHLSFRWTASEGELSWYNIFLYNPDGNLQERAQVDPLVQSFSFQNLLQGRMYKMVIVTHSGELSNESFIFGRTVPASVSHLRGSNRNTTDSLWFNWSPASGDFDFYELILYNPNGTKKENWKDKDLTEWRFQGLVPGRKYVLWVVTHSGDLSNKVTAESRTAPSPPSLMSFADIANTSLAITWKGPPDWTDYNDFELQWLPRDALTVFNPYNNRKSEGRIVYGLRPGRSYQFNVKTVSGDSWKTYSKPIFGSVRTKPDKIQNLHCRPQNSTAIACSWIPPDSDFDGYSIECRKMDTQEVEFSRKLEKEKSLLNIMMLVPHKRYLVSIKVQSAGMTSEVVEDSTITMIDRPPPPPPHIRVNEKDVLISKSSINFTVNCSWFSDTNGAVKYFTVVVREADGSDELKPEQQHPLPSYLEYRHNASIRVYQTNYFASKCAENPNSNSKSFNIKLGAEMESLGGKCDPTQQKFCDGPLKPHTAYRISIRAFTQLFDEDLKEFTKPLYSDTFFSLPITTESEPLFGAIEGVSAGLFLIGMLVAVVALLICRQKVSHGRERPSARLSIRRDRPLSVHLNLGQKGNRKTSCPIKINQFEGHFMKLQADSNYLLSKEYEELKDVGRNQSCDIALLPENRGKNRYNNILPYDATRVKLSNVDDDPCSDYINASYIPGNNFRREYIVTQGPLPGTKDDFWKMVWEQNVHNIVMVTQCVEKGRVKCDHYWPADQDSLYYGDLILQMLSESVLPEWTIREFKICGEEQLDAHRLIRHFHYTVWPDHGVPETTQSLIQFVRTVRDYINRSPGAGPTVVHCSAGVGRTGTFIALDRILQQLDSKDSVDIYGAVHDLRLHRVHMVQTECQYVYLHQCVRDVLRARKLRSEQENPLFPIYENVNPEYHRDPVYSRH
Chain of M-phase inducer phosphatase 2 (Homo sapiens) (P30305 whole entry, the tested form may be a part): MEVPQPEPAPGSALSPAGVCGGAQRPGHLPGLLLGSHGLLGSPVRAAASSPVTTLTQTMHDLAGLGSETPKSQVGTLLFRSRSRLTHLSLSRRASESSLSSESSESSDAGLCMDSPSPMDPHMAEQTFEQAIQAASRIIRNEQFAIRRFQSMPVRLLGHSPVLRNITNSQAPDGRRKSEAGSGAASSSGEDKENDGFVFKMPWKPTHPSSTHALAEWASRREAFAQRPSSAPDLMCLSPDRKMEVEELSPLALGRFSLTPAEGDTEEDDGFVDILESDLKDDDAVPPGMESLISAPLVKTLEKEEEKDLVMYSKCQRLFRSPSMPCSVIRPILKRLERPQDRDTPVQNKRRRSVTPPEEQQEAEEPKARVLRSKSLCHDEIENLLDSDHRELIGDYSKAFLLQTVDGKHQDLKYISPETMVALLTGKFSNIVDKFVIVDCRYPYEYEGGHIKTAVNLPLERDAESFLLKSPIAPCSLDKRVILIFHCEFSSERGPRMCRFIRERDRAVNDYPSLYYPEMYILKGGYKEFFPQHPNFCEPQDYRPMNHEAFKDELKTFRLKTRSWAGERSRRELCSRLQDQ
Chain of M-phase inducer phosphatase 1 (Homo sapiens) (P30304 whole entry, the tested form may be a part): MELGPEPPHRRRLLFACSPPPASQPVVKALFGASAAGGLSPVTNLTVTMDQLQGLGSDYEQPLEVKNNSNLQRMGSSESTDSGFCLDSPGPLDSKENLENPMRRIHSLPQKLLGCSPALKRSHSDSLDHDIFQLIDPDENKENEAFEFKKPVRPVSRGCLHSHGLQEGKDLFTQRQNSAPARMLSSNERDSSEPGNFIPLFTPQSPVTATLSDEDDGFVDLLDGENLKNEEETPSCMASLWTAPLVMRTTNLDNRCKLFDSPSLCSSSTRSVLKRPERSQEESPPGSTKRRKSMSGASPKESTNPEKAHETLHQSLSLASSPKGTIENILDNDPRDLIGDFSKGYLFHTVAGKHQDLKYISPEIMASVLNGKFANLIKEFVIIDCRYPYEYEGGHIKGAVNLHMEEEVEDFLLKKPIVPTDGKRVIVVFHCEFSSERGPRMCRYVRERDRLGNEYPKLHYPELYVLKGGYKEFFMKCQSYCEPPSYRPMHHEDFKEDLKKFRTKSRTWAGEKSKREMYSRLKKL

| Substance | inhibition [1] | inhibition [2] [%] | inhibition [3] | inhibition [4] | inhibition [5] | inhibition [6] |
| --- | --- | --- | --- | --- | --- | --- |
| 2-(3-stibonobenzyl)malonic acid | > 90% | > 40 |  |  |  |  |
| 2-(3-stibonophenoxy)acetic acid | > 90% | > 40 |  |  |  |  |
| 2-nitro-4-stibonobenzoic acid | > 90% | > 40 |  |  |  |  |
| 3-(3-stibonophenyl)propanoic acid | > 90% | > 40 | Active | Active | Active | Active |
| 3-nitrophenylstibonic acid | 50% | < 40 |  |  |  |  |
| 3-stibonobenzoic acid | 78% | < 40 |  |  |  |  |
| 4-benzamidophenylstibonic acid | > 90% | > 40 |  |  |  |  |
| 4-stibonobenzoic acid | 72% | < 40 |  |  |  |  |
| 4-stibonophthalic acid | 51% | < 40 |  |  |  |  |
| (E)-3-(3-stibonophenyl)acrylic acid | > 90% | > 40 | Active | Active | Active | Active |

Now from value to substance, other results behind:

| inhibition [1] | inhibition [2] [%] | Substance | inhibition [3] | inhibition [4] | inhibition [5] | inhibition [6] |
| --- | --- | --- | --- | --- | --- | --- |
| 67% | < 40 | 2-(4-stibonobenzyl)malonic acid |  |  |  |  |
| > 90% | > 40 | 2-nitrophenylstibonic acid |  |  |  |  |
| inactive | < 40 | 3-(3-ethoxy-2-(ethoxycarbonyl)-3-oxopropyl)phenylstibonic acid |  |  |  |  |
| inactive | < 40 | 3-(methoxycarbonyl)phenylstibonic acid |  |  |  |  |
| > 90% | > 40 | 4-(2-ethoxy-2-oxoethyl)phenylstibonic acid |  |  |  |  |
| > 90% | > 40 | 4-((4-hydroxyphenyl)diazenyl)phenylstibonic acid |  |  |  |  |
| inactive | < 40 | 4-hydroxyphenylstibonic acid |  |  |  |  |
| > 90% | > 40 | 4-iodophenylstibonic acid |  |  |  |  |
| inactive | < 40 | PHENYLSTIBONIC ACID |  |  |  |  |
